Data as given in ChEMBL document CHEMBL3734693, “Discovery of potent, selective, and orally bioavailable inhibitors of interleukin-1 receptor-associate kinase-4” (Bioorg Med Chem Lett, 2015).
In brackets after ≈: the same amount, converted by molar mass.

Legend:
[1] = target: T1, Interleukin-1 receptor-associated kinase 4 (Homo sapiens, UniProt Q9NWZ3); assay: Inhibition of recombinant full length IRAK-4 (unknown origin) using the biotinylated substrate RRRVTSPARRS by chemiluminescent ELISA
T1 sequence (Q9NWZ3 whole entry): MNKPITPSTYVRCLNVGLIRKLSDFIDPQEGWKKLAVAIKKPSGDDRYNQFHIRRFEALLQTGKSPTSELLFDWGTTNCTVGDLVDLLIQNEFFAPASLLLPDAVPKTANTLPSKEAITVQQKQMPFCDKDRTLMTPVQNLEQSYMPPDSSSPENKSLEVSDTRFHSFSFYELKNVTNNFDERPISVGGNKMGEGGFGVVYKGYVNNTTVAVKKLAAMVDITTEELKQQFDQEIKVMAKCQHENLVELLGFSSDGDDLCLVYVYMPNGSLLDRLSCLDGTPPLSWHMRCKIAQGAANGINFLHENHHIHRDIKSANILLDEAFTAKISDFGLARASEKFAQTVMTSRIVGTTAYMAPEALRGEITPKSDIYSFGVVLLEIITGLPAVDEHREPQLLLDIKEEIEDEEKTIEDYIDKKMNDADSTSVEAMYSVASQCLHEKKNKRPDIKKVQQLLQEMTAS

[2] = target: Interleukin-1 receptor-associated kinase 1 (Homo sapiens, UniProt P51617); assay: Inhibition of IRAK-1 (unknown origin)
[3] = target: T2, Mitogen-activated protein kinase kinase kinase 7 (Homo sapiens, UniProt O43318); assay: Inhibition of TAK1 (unknown origin)
T2 sequence (O43318 whole entry): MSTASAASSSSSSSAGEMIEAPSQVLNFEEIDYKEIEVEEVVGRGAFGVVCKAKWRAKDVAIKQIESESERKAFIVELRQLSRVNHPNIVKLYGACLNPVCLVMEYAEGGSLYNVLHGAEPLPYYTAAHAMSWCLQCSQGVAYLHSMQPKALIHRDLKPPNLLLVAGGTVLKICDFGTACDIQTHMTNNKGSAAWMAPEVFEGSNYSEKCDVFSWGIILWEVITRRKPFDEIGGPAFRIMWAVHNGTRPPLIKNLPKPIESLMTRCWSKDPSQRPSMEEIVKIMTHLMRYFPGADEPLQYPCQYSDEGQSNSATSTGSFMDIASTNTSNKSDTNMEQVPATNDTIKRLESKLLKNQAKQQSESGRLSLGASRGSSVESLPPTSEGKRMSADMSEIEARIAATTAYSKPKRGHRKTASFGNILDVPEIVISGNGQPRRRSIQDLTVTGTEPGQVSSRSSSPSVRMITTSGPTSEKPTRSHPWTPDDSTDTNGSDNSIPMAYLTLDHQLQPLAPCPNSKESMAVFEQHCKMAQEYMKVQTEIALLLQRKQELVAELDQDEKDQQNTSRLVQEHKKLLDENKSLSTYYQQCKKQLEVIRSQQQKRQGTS

[4] = Inhibition of Interleukin-1 induced Nuclear factor-kappa-B activation in primary human monocyte by electrophoretic mobility shift assay
[5] = Clearance in rat at 0.5 mg/kg, iv and 2 mg/kg, po; format: ADME, organism-based; conditions: in vivo
In short: (§1)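 Rats were given the compound intravenously at 0.5 mg/kg and orally at 2.0 mg/kg. Clearance, half-life, AUC and oral bioavailability were determined from these two dosings.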

[6] = Half-life in rat at 0.5 mg/kg, iv and 2 mg/kg, po; format: ADME, organism-based; conditions: in vivo; in short: as §1
[7] = test system: Rattus norvegicus; assay: AUC in rat at 0.5 mg/kg, iv and 2 mg/kg, po; format: ADME, organism-based; conditions: in vivo; in short: as §1
[8] = Oral bioavailability in rat at 2 mg/kg; format: ADME, organism-based; conditions: in vivo; in short: as §1
[9] = organism: Homo sapiens; assay: Ratio of Ki for IRAK-1 (unknown origin) to Ki for recombinant full length IRAK-4 (unknown origin)
[10] = organism: Homo sapiens; assay: Ratio of Ki for TAK1 (unknown origin) to Ki for recombinant full length IRAK-4 (unknown origin)
[11] = Solubility of the compound at pH 7.4; format: physicochemical; conditions: buffer
[12] = Permeability of the compound; format: ADME; conditions: not told; read-out: permeability
[13] = organism: Homo sapiens; assay: Selectivity for recombinant IRAK-4 (unknown origin) over PKA (unknown origin)
[14] = organism: Homo sapiens; assay: Selectivity for recombinant IRAK-4 (unknown origin) over PKC (unknown origin)
[15] = organism: Homo sapiens; assay: Selectivity for recombinant IRAK-4 (unknown origin) over CDK2 (unknown origin)
[16] = organism: Homo sapiens; assay: Selectivity for recombinant IRAK-4 (unknown origin) over CaMK (unknown origin)
[17] = organism: Homo sapiens; assay: Selectivity for recombinant IRAK-4 (unknown origin) over Akt1 (unknown origin)
[18] = organism: Homo sapiens; assay: Selectivity for recombinant IRAK-4 (unknown origin) over EGFRK (unknown origin)
[19] = organism: Homo sapiens; assay: Selectivity for recombinant IRAK-4 (unknown origin) over pp60SRC (unknown origin)
[20] = organism: Homo sapiens; assay: Selectivity for recombinant IRAK-4 (unknown origin) over LCK (unknown origin)

Interleukin-1 receptor-associated kinase 1, sequence (P51617 whole entry): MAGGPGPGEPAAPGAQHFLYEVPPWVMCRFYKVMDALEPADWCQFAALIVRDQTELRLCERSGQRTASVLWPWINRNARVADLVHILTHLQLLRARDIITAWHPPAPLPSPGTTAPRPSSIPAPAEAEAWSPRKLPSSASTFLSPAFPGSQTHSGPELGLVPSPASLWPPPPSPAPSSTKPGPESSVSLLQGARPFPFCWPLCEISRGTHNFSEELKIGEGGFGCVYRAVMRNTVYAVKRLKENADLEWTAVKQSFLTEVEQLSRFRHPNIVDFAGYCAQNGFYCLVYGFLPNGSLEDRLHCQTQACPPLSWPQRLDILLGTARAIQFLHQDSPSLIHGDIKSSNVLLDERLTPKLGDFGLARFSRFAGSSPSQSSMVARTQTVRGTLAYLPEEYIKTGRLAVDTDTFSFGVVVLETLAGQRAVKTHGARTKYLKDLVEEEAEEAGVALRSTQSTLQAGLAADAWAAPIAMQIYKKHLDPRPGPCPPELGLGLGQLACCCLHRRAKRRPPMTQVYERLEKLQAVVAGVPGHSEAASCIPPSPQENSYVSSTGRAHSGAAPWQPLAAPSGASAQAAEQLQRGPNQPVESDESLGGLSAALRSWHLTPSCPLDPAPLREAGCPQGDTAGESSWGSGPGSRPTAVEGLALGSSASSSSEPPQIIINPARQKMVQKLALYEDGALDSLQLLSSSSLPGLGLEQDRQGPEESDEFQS

SMILES	Ki [1]	Ki [3]	IC50 [4]	Ki [2]	further results
CC(C)(C)C(=O)Oc1ccc2c(c1)nc(NC(=O)c1cccc([N+](=O)[O-])c1)n2-c1ccc(CCCO)cc1					IC50 [1]: 150 nM; IC50 [2]: 900 nM
CC(C)(C)C(=O)Nc1ccc2c(c1)nc(NC(=O)c1cccc(C(F)(F)F)c1)n2[C@H]1CC[C@@H](CO)CC1	0.34 nM	2500 nM	100 nM		
O=C(Nc1nc2cc(CN3CCCCC3)ccc2n1-c1ccc(CCO)cc1)c1cccc(C(F)(F)F)c1	1.3 nM	700 nM	< 100 nM	12 nM	clearance [5]: 36.7 mL/min/kg; half-life [6]: 1.3 h; AUC [7]: 175 ng·h/mL; bioavailability [8]: 19%
O=C(Nc1nc2cc(CN3CCCCC3)ccc2n1-c1ccccc1)c1cccc([N+](=O)[O-])c1	8.2 nM	800 nM	100 nM	374 nM	
O=C(Nc1nc2ccc(F)cc2[nH]1)c1cccc([N+](=O)[O-])c1	4500 nM				
O=C(Nc1nc2cc(CN3CCCCC3)ccc2n1[C@H]1CC[C@@H](CO)CC1)c1cccc(C(F)(F)F)c1	0.42 nM	130 nM	< 100 nM	72 nM	
O=C(Nc1nc2ccc(CO)cc2n1[C@H]1CC[C@@H](CO)CC1)c1cccc(C(F)(F)F)c1	0.48 nM	1300 nM	< 100 nM		
O=C(Nc1nc2cc(CN3CCCCC3)ccc2n1-c1ccccc1)c1cccc(C(F)(F)F)c1	2.8 nM	2500 nM	300 nM	608 nM	clearance [5]: 9 mL/min/kg; half-life [6]: 23.7 h; AUC [7]: 1020 ng·h/mL; bioavailability [8]: 46%

Now from value to compound, other results behind:

Ki [1]	SMILES	Ki [3]	IC50 [4]	Ki [2]	further results
6.5 nM	O=C(Nc1nc2cc(F)ccc2n1[C@H]1CC[C@H](O)CC1)c1cccc([N+](=O)[O-])c1				
6.4 nM	O=C(Nc1nc2cc(F)ccc2n1[C@H]1CC[C@H](CO)CC1)c1cccc([N+](=O)[O-])c1				
38.5 nM	O=C(Nc1nc2cc(F)ccc2n1CCCO)c1cccc([N+](=O)[O-])c1				
11 nM	O=C(Nc1nc2cc(F)ccc2n1[C@H]1CC[C@H](CO)C1)c1cccc([N+](=O)[O-])c1				
1.6 nM	O=C(Nc1nc2cc(F)ccc2n1[C@H]1CC[C@@H](CO)CC1)c1cccc([N+](=O)[O-])c1				
7.8 nM	O=C(Nc1nc2cc(F)ccc2n1[C@H]1CC[C@@H](CO)C1)c1cccc([N+](=O)[O-])c1				
2.8 nM	O=C(Nc1nc2cc(CN3CCCCC3)ccc2n1[C@H]1CC[C@H](O)CC1)c1cccc([N+](=O)[O-])c1	15 nM		18 nM	Ratio Ki [9]: 6.4; Ratio Ki [10]: 5.3; solubility [11]: > 50 µg/mL; Papp [12]: 6.6 ×10⁻⁶ cm/s; clearance [5]: 41.7 mL/min/kg; half-life [6]: 2.1 h; AUC [7]: 124 ng·h/mL; bioavailability [8]: 16%; Selectivity ratio [13]: > 100; Selectivity ratio [14]: > 100; Selectivity ratio [15]: > 100; Selectivity ratio [16]: > 100; Selectivity ratio [17]: > 100; Selectivity ratio [18]: > 100; Selectivity ratio [19]: > 100; Selectivity ratio [20]: > 100
0.5 nM	O=C(Nc1nc2cc(CN3CCCC3=O)ccc2n1[C@H]1CC[C@H](O)CC1)c1cccc([N+](=O)[O-])c1				solubility [11]: 0.8 µg/mL (≈ 1.68 µM); Papp [12]: < 1 ×10⁻⁶ cm/s
3.8 nM	O=C(Nc1nc2cc(CN3CCOCC3)ccc2n1[C@H]1CC[C@H](O)CC1)c1cccc([N+](=O)[O-])c1				solubility [11]: 29 µg/mL (≈ 60.5 µM); Papp [12]: < 1 ×10⁻⁶ cm/s
0.7 nM	O=C(Nc1nc2cc(CN3CCCCC3)ccc2n1[C@H]1CC[C@@H](CO)CC1)c1cccc([N+](=O)[O-])c1	30 nM		48 nM	Ratio Ki [9]: 68; Ratio Ki [10]: 43; clearance [5]: 40 mL/min/kg; half-life [6]: 4.8 h; AUC [7]: 84 ng·h/mL; bioavailability [8]: 10%
11 nM	O=C(Nc1nc2cc(CO)ccc2n1[C@H]1CC[C@H](O)CC1)c1cccc([N+](=O)[O-])c1				solubility [11]: 4.9 µg/mL (≈ 11.9 µM); Papp [12]: < 1 ×10⁻⁶ cm/s
